Sampled rows, rich in hits. Any-hit rate of the full collection: about 3.1%.
Ecoli rRNA inh – inhibitors of bacterial rRNA selective over humanized ribosomes. E. coli WT GFP vs humanized-ribosome RFP mutants, fluorescence, 24 h; active compounds read low; DMSO median 0, no signal -100. GFP signal change (wild-type ribosome), % (concentration not given with the values). actives 1.6% (n = 350,000);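 active = significant combined selectivity score with lowered wild-type GFP, culture density cut under 30%, mutant RFP and density less affected; inactive = any of these conditions unmet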
Cneo AK release – causes C. neoformans cell lysis; lysis activity, % at 15 µM; actives 0.2% (n = 360,000); adenylate kinase release luminescence, 4 h; normalised: neutral wells 0, clomiphene wells 100;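 active = mean lysis activity across replicates of at least 80%, whatever share of replicates individually reach that level; inactive = mean lysis activity below 80%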
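Test system: log-phase Cryptococcus neoformans yeast cells. Input: 5 × 10^6 yeast cells/mL. Medium: fresh YPD growth medium. Doses: single dose. Incubation: static 4 h at 37 °C with compound, 1 h detection. Measured by: luminescent adenylate kinase detection reagent. Read-out: signal increase indicating cell lysis. Benchmarks: Clomiphene.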
DENV2 CPE – DENV2-induced cell death inhibition | DENV2-infected cells, cytopathic effect rescue, plate reader | CPE inhibition, % at 9.99 µM | actives 1.7% (n = 350,000) | AID 651640; in the data active = CPE inhibition above about 20%, passing the limit was not always enough; tested in BHK-21 cells
E-selectin induc – induces E-selectin expression in human endothelial cells; P16581; HUVEC E-selectin immunofluorescence imaging; normalized: neutral wells 0, TNF-alpha wells 100; activation, % at 7.58 µM; actives 0.37% (n = 260,000); AID 686992;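 active = mean E-selectin-positive cell signal at least 10% of the positive control, reached in at least 60% of replicates, without over 20% cell loss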
Target sequence (P16581 whole entry, looked up): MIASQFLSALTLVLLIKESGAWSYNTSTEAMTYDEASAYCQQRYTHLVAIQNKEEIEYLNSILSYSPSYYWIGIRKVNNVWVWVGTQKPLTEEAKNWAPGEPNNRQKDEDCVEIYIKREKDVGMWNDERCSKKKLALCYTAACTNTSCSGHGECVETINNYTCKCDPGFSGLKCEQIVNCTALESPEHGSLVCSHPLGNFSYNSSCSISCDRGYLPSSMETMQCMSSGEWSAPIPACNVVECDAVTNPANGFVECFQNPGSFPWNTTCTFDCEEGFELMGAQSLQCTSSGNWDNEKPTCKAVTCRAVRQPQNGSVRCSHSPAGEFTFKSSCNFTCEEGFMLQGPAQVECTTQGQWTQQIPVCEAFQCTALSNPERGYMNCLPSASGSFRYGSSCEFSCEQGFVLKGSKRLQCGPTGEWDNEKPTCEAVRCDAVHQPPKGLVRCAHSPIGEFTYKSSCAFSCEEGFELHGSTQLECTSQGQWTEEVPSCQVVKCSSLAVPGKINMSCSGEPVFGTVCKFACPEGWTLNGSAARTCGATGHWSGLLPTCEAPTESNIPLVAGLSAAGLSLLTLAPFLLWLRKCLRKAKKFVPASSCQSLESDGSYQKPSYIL
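material = human umbilical vein endothelial cells (HUVEC), E-selectin induction | quantity = 3,000 cells/well | medium = EGM-2 growth medium on 0.1% gelatin-coated wells | technique = immunofluorescence imaging | read-out basis = % PE-positive cells | control set = TNF-alpha positive control, DMSO neutral control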
miR-122 sensor – miR-122 inhibition in Huh7 cells; Huh7 miR-122 Renilla luciferase sensor, 48 h; neutral wells = 0, positive control = 100; activation (reporter increase), % at 12.5 µM; actives 0.3% (n = 340,000); AID 602342;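 active = mean replicate activation score at least 90 and every replicate individually at or above 90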;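 also: higher luciferase means less miR-122 activity so hits act as miR-122 inhibitors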
Large screens that a line does not name were inactive; [ ] = dose if it differs, or a comment.

O=C(Nc1cc(F)ccc1F)N1C[C@@H]2[C@H](c3ccccc31)[C@H](CO)N2Cc1ccncc1	Ecoli rRNA inh -43.3
Cc1cc(C)cc(NS(=O)(=O)c2csc(C(N)=O)c2)c1	none (no result: Cneo AK release, miR-122 sensor)
C[C@@H]1CCCCO[C@@H](CN(C)Cc2ccc(C(=O)O)cc2)[C@@H](C)CN([C@@H](C)CO)C(=O)c2cc(NC(=O)C3CCCCC3)ccc2O1	DENV2 CPE 38
COc1ccccc1NC(=O)N[C@H]1CC[C@@H](CCNC(=O)Cc2ccccn2)O[C@@H]1CO	none (no result: miR-122 sensor)
C[C@@H]1CN([C@H](C)CO)S(=O)(=O)c2ccc(C#C[C@@H](C)O)cc2O[C@H]1CN(C)C(=O)c1ccccc1	none
Nc1nc2c(s1)CCCCCCCCCC2	Ecoli rRNA inh -50
COC(=O)c1sccc1NC(=O)CC1C(=O)NCCN1C(=O)Nc1cc(Cl)ccc1OC (centres undefined)	Ecoli rRNA inh -22
COCCNC(=O)c1noc2c1CCc1cc(OC)ccc1-2	none (no result: Ecoli rRNA inh, DENV2 CPE, E-selectin induc)
Cc1ccc(-c2nnc(NC(=O)c3ccco3)o2)c(C)c1	Ecoli rRNA inh -24 (no result: miR-122 sensor)
COC(=O)[C@@]1(Cc2ccccc2)[C@H]2C(=O)N(Cc3ccccc3)C(=O)[C@H]2[C@H]2CN=C(SCc3ccc(Cl)cc3)N21	DENV2 CPE 84.5
N#C[C@@H]1[C@H](c2ccccc2C2=CCCC2)[C@@H](CO)N1C(=O)c1ccccn1	none (no result: Cneo AK release, DENV2 CPE, E-selectin induc, miR-122 sensor)
O=C(CCC(=O)N1CCN(c2ccc(F)cc2)CC1)N1CCN(c2ccc(F)cc2)CC1	Ecoli rRNA inh -21.2 (no result: E-selectin induc)
CCCCN(C(=O)c1cc(-c2ccco2)nc2ccccc12)c1c(N)n(CCCC)c(=O)[nH]c1=O	DENV2 CPE 109 (no result: Cneo AK release, E-selectin induc, miR-122 sensor)
O=C(NCC(c1ccc(F)cc1)N1CCOCC1)c1ccc([N+](=O)[O-])o1 (centres undefined)	Ecoli rRNA inh -18.1 (no result: miR-122 sensor)
O=C(C[C@@H]1C[C@@H]2c3cc(NC(=O)c4ccc5c(c4)OCO5)ccc3O[C@@H]2[C@H](CO)O1)NC1CCCC1	DENV2 CPE 38.4
COc1cccc(/C=N/NC(=O)CCc2ccccc2)c1	Ecoli rRNA inh -21 (no result: E-selectin induc)
Cc1ccc(NC(=O)C[n+]2cc(-c3ccc(C)cc3)n3c2CCC3)cc1	none (no result: Ecoli rRNA inh)
COc1ccc2cc(CN(Cc3cccs3)Cc3nnnn3Cc3ccccc3)c(=O)[nH]c2c1	none (no result: Ecoli rRNA inh, DENV2 CPE, E-selectin induc)
CC(C)NC(=O)N(C)C[C@@H]1Oc2c(NC(=O)C3CCCCC3)cccc2C(=O)N([C@@H](C)CO)C[C@@H]1C	Cneo AK release 84
Cc1ccc(NS(=O)(=O)c2cccc(C(=O)Nc3cccnc3)c2)c(C)c1	Ecoli rRNA inh -45
O=[N+]([O-])c1ccccc1/C=C/c1ccncc1	none (no result: Ecoli rRNA inh, E-selectin induc, miR-122 sensor)
C[C@H](CO)N1C[C@H](C)[C@H](CN(C)Cc2ccc(C(=O)Nc3ccccc3N)cc2)Oc2ccc(NC(=O)CCC(F)(F)F)cc2C1=O	none
CCC(=O)N1CC2(C1)[C@H](c1ccccc1)[C@H](CO)N2C(=O)c1cccnc1	DENV2 CPE 24 (no result: Cneo AK release, miR-122 sensor)
O=C(Nc1ccc(F)cc1)N1C[C@H]2[C@@H](c3ccccc31)[C@@H](CO)N2Cc1ccccc1Cl	DENV2 CPE 30.0
COc1ccc(NC(=O)c2c3c(nc4ccccc24)CCC3)cc1	none (no result: Ecoli rRNA inh, DENV2 CPE, E-selectin induc)
CNC[C@@H]1OCCCC[C@H](C)Oc2ccc(NC(=O)Nc3c(C)noc3C)cc2C(=O)N([C@H](C)CO)C[C@H]1C	none (no result: Cneo AK release, DENV2 CPE)
COc1ccc2c3c(n(C)c2c1)[C@H](CO)N(C(=O)c1ccc(F)cc1)CC31CCN(C(=O)c2ccc(F)cc2)CC1	none (no result: Cneo AK release, miR-122 sensor)
COc1ccc(NC(=O)Nc2ccc3c(c2)C(=O)N([C@@H](C)CO)C[C@@H](C)[C@@H](CN(C)S(=O)(=O)c2ccccc2)OCCCC[C@@H](C)O3)cc1	DENV2 CPE 66 (no result: E-selectin induc)
O=C(C[C@@H]1C=C[C@H](NC(=O)CN2CCOCC2)[C@@H](CO)O1)NCCc1ccncc1	none (no result: Cneo AK release, miR-122 sensor)
CC(C)CC#Cc1cnc2c(c1)C(=O)N([C@H](C)CO)C[C@H](C)[C@H](CN(C)Cc1cccc(F)c1)O2	none
CN(C)c1cccc2c1c(NC(=O)Nc1ccc(Cl)cc1Cl)nn2C	none (no result: Cneo AK release, miR-122 sensor)
Cc1ccc(-c2nc3ccccc3o2)cc1NC(=S)NC(=O)/C=C/c1ccco1	none (no result: Ecoli rRNA inh, DENV2 CPE, E-selectin induc)
C[C@@H]1CN([C@H](C)CO)C(=O)Cc2cc(NC(=O)Nc3ccccc3)ccc2O[C@@H]1CN(C)Cc1ccc(Cl)c(Cl)c1	none
CC(C)[C@H]1CC=CC[C@H](C)Oc2ccccc2C(=O)N(C)[C@@H](C)C(=O)N1 (mixture of isomers)	none (no result: Cneo AK release, DENV2 CPE, E-selectin induc, miR-122 sensor)
Cc1ncc([N+](=O)[O-])n1CC(=O)Nc1ccc(F)c(F)c1	DENV2 CPE 35 (no result: miR-122 sensor)
COC(=O)CC1=C(c2ccc([N+](=O)[O-])cc2)CCC1=O	Ecoli rRNA inh -19, DENV2 CPE inconclusive
COc1ccc(CN(C)C[C@H]2OCCCC[C@@H](C)Oc3ccc(NC(=O)NC(C)C)cc3C(=O)N([C@@H](C)CO)C[C@H]2C)cc1	none (no result: Cneo AK release, DENV2 CPE)
CN(C)CC(=O)N[C@@H]1CC[C@H](CCn2cc(C3CCCCC3)nn2)O[C@H]1CO	none
CO[C@@H](CN(C)Cc1cc(F)ccc1F)[C@@H](C)CN([C@H](C)CO)S(=O)(=O)c1ccc(F)cc1	Cneo AK release 102 (no result: Ecoli rRNA inh, E-selectin induc, miR-122 sensor)
COc1cc(OC)cc(-c2c(-c3cccs3)c3cc(-c4ccn[nH]4)ccc3n2C)c1	DENV2 CPE 32.6
O=C(O)c1nn2c(C(F)(F)F)cc(-c3cccs3)nc2c1Cl	Ecoli rRNA inh -20 (no result: Cneo AK release, miR-122 sensor)
O=C(C[C@@H]1CC[C@@H](NC(=O)c2ccccn2)[C@@H](CO)O1)NCc1cc(F)cc(F)c1	none (no result: miR-122 sensor)
C[C@@H]1CN([C@@H](C)CO)C(=O)Cc2cc(NS(=O)(=O)c3ccc(F)cc3)ccc2O[C@@H]1CN(C)S(=O)(=O)c1cn(C)cn1	none
C[C@H]1CN([C@@H](C)CO)C(=O)c2cccc(NC(=O)c3ccc(-c4nccs4)cc3)c2O[C@H]1CN(C)S(=O)(=O)c1ccc(Cl)cc1	none
O=C(C[C@H]1CC[C@@H]2[C@H](COC[C@@H](O)CN2C(=O)c2ccc(F)cc2)O1)Nc1ccc(-c2ccccc2)cc1	none
CC(C)c1ccc2c(c1)C(N1CCN(C)CC1)Cc1cccnc1S2 (centres undefined)	Ecoli rRNA inh -22 (no result: Cneo AK release, miR-122 sensor)
OC1CCCCC1	DENV2 CPE 67 (no result: E-selectin induc)
CO[C@@H](CN(C)Cc1cc(F)ccc1F)[C@H](C)CN([C@H](C)CO)S(=O)(=O)c1ccc(F)cc1	none (no result: miR-122 sensor)
CCC(=O)N1C[C@H](C)[C@@H](OC)CN(C)C(=O)c2cc(NC(=O)CC(F)(F)F)ccc2OC[C@@H]1C	none (no result: Cneo AK release, DENV2 CPE, E-selectin induc, miR-122 sensor)
COc1ccc(-n2cc(C(=O)c3ccccc3O)cn2)cc1	none (no result: Cneo AK release, DENV2 CPE, E-selectin induc, miR-122 sensor)
COCC(=O)Nc1ccc2c(c1)OC[C@H](C)N(C(=O)c1ccncc1)C[C@@H](C)[C@H](OC)CN(C)C2=O	none
COc1cc(C(=O)Nc2cc(C)nn2-c2ccccc2)cc(OC)c1OC	none (no result: E-selectin induc)
S=C(NCCN1CCOCC1)Nc1ccc(-c2nc3ccccc3[nH]2)cc1	Ecoli rRNA inh -23.8 (no result: Cneo AK release, miR-122 sensor)
O=C(C[C@H]1CC[C@@H](NC(=O)C2CC2)[C@H](CO)O1)NCCCN1CCOCC1	none

Compound activity: PubChem BioAssay, Broad Institute
